In experiment [1] the target is T1, 5-hydroxytryptamine receptor 7 (Homo sapiens, UniProt P34969). The experiment in a line: Ability to displace the radioligand [3H]5-carboximidotryptamine ([3H]-5-CT) from cloned human 5-hydroxytryptamine 7 receptor expressed in COS-7 cells. It counts as cell-based. A digest of the protocol:
(§1)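 Displacement of [3H]5-CT from cloned human 5-HT7 receptor expressed in COS-7 cells. Affinity reported as pKi, given as mean ± SE of 8–12 values.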

Experiment [2] concerns the target T2, Serotonin 2 (5-HT2) receptor (Rattus norvegicus, UniProt P30994+P08909+P14842). As to the kind of experiment: Binding affinity towards 5-hydroxytryptamine 2 receptor by the displacement of [3H]ketanserin in rat cerebral cortex membrane. It counts as cell membranes. The method in brief: (§2)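 Displacement of [3H]ketanserin from rat cerebral cortex membranes at the 5-HT2 site. Affinity reported as pKi, given as mean ± SE of 8–12 values.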
(In general: Displacement assays read how much labelled ligand stays bound in the presence of the test substance.)

For experiment [3], the target named is 5-hydroxytryptamine receptor 6 (Homo sapiens, UniProt P50406). The experiment in a line: Binding affinity towards human recombinant 5-hydroxytryptamine 6 receptor by the displacement of [3H]-5-CT].
The target of experiment [4] is T3, 5-hydroxytryptamine receptor 2C (Homo sapiens, UniProt P28335).
T3 sequence (P28335 whole entry): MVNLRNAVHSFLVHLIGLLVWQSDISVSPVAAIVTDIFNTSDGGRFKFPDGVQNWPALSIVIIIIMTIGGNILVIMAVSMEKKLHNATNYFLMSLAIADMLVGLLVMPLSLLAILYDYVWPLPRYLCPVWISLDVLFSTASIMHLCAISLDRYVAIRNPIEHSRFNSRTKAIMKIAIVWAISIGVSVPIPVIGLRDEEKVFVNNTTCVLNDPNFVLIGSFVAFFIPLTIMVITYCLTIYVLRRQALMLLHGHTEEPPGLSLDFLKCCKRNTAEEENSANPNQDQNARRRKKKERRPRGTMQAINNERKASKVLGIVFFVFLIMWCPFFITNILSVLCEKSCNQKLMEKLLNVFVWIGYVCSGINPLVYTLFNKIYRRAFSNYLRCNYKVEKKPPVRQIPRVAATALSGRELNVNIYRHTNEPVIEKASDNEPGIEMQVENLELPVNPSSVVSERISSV
As to the kind of experiment: Binding affinity towards 5-HT2C receptor by the displacement of [3H]mesulergine] in human recombinant receptors in mammalian cell. The method in brief: (§3)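 Radioligand displacement binding at the named receptor preparation. Affinity reported as pKi, given as mean ± SE of 8–12 values.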

The target in experiment [5] is 5-hydroxytryptamine receptor 1B (Homo sapiens, UniProt P28222). The experiment in a line: Binding affinity towards 5-HT1B receptor by the displacement of [3H][…]] in human recombinant receptors in mammalian cell.
Experiment [6] concerns the target T1, 5-hydroxytryptamine receptor 7. As to the kind of experiment: Binding affinity towards 5-HT7 receptor by the displacement of [3H]-5-CT] in human recombinant receptors in mammalian cell. A digest of the protocol:
as §1

Experiment [7] deals with T4, 5-hydroxytryptamine receptor 1A (Homo sapiens, UniProt P08908).
T4 sequence (P08908 whole entry): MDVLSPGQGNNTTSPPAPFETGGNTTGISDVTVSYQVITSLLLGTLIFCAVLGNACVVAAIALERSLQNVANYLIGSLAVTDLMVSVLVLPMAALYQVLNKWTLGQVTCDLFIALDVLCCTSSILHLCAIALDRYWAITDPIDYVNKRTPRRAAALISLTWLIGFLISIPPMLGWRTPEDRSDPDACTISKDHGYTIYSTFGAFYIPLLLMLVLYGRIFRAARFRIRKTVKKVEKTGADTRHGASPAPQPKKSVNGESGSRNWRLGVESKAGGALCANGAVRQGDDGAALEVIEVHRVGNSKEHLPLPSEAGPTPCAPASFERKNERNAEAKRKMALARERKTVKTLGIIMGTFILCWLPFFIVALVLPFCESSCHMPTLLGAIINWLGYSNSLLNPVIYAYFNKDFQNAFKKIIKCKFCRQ
The experiment in a line: Binding affinity towards 5-HT1A receptor by the displacement of [3H]-8-OH-DPAT] in human recombinant receptors in mammalian cell. A digest of the protocol: as §3

For experiment [8], the target named is T2, Serotonin 2 (5-HT2) receptor. The experiment in a line: Binding affinity towards 5-HT2 receptor by the displacement of [3H]-ketanserin] in rat cerebral cortex. It counts as tissue-based. The method in brief:
as §2

For experiment [9], the target named is Serotonin 3 (5-HT3) receptor. As to the kind of experiment: Binding affinity towards 5-HT3 receptor by the displacement of [3H]GR-65630] in human recombinant receptors in mammalian cell. The class given is protein-complex assay. A digest of the protocol:
as §3

For experiment [10], the target named is 5-hydroxytryptamine receptor 4 (Cavia porcellus, UniProt O70528). As to the kind of experiment: Binding affinity towards 5-HT4 receptor by the displacement of [3H]GR-113808 in guinea-pig striatum. The class given is tissue-based. A digest of the protocol: as §3

The structures appear in SMILES notation.

A word on the Ki: it is a dissociation constant, usually derived from enzyme kinetics or from competition with a known ligand.

T1 sequence (P34969 whole entry): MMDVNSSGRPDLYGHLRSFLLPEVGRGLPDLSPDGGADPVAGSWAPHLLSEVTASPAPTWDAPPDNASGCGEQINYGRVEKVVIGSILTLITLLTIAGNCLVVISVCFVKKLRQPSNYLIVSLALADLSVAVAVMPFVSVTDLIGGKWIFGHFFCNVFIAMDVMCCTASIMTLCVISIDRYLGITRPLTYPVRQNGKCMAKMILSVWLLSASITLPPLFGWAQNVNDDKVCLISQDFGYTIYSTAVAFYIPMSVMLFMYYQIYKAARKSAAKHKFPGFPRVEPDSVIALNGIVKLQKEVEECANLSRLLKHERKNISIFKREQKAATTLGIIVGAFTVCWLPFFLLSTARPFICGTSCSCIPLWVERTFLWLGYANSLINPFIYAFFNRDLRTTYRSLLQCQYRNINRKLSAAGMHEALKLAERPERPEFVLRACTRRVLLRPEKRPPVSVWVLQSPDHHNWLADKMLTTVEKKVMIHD
Chain of 5-hydroxytryptamine receptor 1B (P28222 whole entry): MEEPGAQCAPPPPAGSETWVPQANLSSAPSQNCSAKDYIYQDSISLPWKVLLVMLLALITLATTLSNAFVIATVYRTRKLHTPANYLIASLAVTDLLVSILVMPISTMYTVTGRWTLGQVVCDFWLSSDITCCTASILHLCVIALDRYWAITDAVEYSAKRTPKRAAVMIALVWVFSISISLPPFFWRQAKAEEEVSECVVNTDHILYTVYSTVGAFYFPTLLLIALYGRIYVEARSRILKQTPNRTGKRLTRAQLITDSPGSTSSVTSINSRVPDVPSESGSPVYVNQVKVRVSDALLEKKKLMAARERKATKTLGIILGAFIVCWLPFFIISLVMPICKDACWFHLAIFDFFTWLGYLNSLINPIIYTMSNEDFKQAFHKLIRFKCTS
Chain of 5-hydroxytryptamine receptor 4 (O70528 whole entry): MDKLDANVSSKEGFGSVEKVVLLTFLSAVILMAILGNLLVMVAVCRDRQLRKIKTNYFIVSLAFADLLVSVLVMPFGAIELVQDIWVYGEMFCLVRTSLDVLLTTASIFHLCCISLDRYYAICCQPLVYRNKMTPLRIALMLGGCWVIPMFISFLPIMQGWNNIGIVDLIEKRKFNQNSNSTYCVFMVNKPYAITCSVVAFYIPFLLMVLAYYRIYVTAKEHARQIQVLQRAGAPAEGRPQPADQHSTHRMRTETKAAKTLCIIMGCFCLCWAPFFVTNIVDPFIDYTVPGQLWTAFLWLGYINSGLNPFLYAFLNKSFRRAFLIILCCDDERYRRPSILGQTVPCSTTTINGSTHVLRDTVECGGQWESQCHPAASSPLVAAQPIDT
Chain of 5-hydroxytryptamine receptor 6 (P50406 whole entry): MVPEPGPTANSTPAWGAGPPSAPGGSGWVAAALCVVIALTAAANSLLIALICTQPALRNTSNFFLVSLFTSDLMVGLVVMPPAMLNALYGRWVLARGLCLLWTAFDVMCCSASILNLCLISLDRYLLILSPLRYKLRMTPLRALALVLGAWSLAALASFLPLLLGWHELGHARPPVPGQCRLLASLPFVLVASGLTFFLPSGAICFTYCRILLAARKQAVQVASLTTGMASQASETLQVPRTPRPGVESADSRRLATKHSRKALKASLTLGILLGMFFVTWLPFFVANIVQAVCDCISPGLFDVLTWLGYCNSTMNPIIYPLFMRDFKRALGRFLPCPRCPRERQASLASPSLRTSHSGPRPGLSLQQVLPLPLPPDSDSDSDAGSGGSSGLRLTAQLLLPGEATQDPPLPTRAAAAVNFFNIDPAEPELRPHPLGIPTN

As for `O=C1Nc2ccc(Cl)c3c2C1(CCCCN1CC=C(c2ccccc2)CC1)CCC3` (stereo not given), the affinity in experiment [1] corresponds to a Ki of 5.01 nM. Moreover, in [2], the Log Ki is > -6.5.

For the compound `O=C1Nc2ccc(Cl)c3c2C1(CCCCN1CC=C(c2ccc(Cl)cc2)CC1)CCC3` (stereo not given), the Ki was 7.24 nM in [1]; > 1000 nM in [3]; > 1000 nM in experiment [4]; > 1000 nM in [5]; 7.24 nM in [6]; 316 nM in experiment [7]. The inhibition constant (Ki) in [10] was > 1000 nM. In addition, the Log Ki in [2], in experiment [8] and in experiment [9] was > -6 throughout.

On to `O=C1Nc2cccc3c2C1(CCCCN1CC=C(c2ccc(F)cc2)CC1)CCC3` (stereo not given), for which the Log Ki in experiment [2] was > -7.18.

`O=C1Nc2ccc(Cl)c3c2C1(CCCCN1CC=C(c2ccc(F)cc2)CC1)CCC3` (stereo not given) showed a Ki in experiment [1] of 2.04 nM. In addition, the Log Ki in experiment [2] is > -6.64.

The values above are taken from ChEMBL document CHEMBL1136421, “New tetrahydrobenzindoles as potent and selective 5-HT(7) antagonists with increased In vitro metabolic stability” (Bioorg Med Chem Lett, 2003).
